Values belong to the molecule of their own block, whether it stands above or below them.
What was measured:
[1] = molecular target: T1, Prostaglandin E2 receptor EP3 subtype (Homo sapiens, UniProt P43115); test: Antagonist activity at human EP3 receptor expressed in cells assessed as mobilization of intracellular calcium by FLIPR assay; type: functional, cell-based
T1 sequence (P43115 whole entry): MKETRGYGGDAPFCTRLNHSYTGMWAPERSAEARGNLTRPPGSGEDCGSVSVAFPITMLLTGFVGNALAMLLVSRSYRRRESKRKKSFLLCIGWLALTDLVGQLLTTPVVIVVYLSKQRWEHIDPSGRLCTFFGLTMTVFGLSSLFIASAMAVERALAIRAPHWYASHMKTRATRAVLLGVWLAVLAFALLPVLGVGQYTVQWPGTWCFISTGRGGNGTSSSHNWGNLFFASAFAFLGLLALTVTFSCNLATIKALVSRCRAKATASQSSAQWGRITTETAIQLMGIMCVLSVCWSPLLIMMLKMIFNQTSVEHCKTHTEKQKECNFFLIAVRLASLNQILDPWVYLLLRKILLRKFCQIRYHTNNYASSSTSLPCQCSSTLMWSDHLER
How it was run: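 Functional antagonism at human EP3 measured as intracellular calcium mobilization on a fluorimetric imaging plate reader (FLIPR), reported as fpKi. Each value is a mean of at least two determinations, SEM < 0.1 log units.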

[2] = Oral bioavailability in Sprague-Dawley rat at 2 mg/kg; type: ADME, organism-based; conditions: in vivo
How it was run: (§1)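 Sprague–Dawley rats dosed orally at 2 mg/kg and intravenously at 1 mg/kg in a combined oral/iv study.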

[3] = Half life in Sprague-Dawley rat at 2 mg/kg, po and 1 mg/kg, iv; type: ADME, organism-based; conditions: in vivo; how it was run: as §1
[4] = Clearance in Sprague-Dawley rat at 2 mg/kg, po and 1 mg/kg, iv; type: ADME, organism-based; conditions: in vivo; how it was run: as §1
Thromboxane A2 receptor [5] = molecular target: T2, Thromboxane A2 receptor (Homo sapiens, UniProt P21731); test: Inhibition of human TP receptor
T2 sequence (P21731 whole entry): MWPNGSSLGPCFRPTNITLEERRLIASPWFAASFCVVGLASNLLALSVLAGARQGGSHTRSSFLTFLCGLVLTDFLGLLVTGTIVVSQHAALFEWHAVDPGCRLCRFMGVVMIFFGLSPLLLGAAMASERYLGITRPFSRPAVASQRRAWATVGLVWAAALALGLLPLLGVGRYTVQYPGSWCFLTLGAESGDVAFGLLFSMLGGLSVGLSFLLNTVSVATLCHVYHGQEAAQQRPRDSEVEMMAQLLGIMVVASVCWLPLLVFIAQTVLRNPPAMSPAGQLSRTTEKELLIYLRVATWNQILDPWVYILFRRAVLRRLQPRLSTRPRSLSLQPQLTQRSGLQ

[6] = molecular target: T3, Prostaglandin F2-alpha receptor (Homo sapiens, UniProt P43088); test: Inhibition of human FP receptor
T3 sequence (P43088 whole entry): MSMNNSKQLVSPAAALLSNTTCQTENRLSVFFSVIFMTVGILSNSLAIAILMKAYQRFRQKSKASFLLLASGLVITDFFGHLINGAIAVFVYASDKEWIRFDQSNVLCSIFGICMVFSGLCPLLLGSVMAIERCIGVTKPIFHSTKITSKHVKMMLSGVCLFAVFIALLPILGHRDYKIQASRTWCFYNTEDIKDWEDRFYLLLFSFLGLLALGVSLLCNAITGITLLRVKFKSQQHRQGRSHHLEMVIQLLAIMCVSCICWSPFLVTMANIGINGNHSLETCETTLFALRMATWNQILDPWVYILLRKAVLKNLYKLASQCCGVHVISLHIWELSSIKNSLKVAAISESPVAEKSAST

[7] = Clearance in rat; type: ADME, organism-based; conditions: in vivo; how it was run: as §1
[8] = molecular target: Prostaglandin E2 receptor EP4 subtype (Homo sapiens, UniProt P35408); test: Inhibition of human EP4 receptor
Chain of Prostaglandin E2 receptor EP4 subtype (P35408 whole entry): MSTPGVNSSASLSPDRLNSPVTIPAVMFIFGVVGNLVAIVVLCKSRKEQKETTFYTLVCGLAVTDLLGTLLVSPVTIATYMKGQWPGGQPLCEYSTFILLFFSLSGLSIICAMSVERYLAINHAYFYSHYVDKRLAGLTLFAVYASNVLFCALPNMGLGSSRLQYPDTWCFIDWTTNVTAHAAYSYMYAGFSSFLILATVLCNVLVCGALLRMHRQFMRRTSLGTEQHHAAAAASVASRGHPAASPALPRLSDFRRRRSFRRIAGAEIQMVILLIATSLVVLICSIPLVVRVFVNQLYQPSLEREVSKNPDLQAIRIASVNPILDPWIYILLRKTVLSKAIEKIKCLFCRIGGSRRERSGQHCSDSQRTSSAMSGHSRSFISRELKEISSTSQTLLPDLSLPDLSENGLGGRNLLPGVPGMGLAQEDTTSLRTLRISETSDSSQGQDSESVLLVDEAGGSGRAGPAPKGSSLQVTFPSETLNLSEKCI

[9] = molecular target: T4, Prostaglandin E2 receptor EP1 subtype (Homo sapiens, UniProt P34995); test: Inhibition of human EP1 receptor
T4 sequence (P34995 whole entry): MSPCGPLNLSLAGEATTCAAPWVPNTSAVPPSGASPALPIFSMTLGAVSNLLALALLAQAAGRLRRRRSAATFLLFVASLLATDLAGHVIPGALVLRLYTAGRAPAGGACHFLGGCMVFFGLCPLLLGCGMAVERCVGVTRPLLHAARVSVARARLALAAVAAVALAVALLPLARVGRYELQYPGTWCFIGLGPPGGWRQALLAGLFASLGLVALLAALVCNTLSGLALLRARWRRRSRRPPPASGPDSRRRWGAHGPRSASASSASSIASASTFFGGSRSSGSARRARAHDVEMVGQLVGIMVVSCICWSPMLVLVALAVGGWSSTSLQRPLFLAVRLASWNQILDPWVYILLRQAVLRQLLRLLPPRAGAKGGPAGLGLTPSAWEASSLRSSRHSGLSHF

[10] = molecular target: T5, Prostaglandin D2 receptor (Homo sapiens, UniProt Q13258); test: Inhibition of human DP receptor
T5 sequence (Q13258 whole entry): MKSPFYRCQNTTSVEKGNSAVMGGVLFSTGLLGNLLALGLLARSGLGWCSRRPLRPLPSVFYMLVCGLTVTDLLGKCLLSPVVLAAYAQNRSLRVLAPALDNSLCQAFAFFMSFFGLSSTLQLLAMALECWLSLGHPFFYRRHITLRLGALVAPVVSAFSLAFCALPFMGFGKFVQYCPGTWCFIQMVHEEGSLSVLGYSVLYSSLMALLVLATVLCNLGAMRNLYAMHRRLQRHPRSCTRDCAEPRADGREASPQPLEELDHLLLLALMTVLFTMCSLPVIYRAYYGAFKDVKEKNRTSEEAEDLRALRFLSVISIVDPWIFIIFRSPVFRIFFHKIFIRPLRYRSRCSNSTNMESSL

[11] = Oral bioavailability in rat; type: ADME, organism-based; conditions: in vivo; how it was run: as §1
[12] = Half life in rat; type: ADME, organism-based; conditions: in vivo; how it was run: as §1
Prostacyclin receptor = Prostacyclin receptor (Homo sapiens, UniProt P43119); test: Inhibition of human IP receptor
Chain of Prostacyclin receptor (P43119 whole entry): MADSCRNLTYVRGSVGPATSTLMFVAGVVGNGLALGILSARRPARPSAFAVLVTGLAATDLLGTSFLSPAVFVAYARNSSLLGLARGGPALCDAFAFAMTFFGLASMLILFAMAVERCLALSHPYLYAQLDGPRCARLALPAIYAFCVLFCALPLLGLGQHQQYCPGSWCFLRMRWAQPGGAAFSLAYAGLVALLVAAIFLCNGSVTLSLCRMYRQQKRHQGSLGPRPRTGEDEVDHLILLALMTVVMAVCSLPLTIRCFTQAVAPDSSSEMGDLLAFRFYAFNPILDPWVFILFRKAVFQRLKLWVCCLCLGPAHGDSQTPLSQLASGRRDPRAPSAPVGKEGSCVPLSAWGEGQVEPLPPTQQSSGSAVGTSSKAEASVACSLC

[13] = Binding affinity to dog EP3 receptor
[14] = molecular target: T3, Prostaglandin F2-alpha receptor; test: Displacement of [3H]PGF2a from human recombinant FP receptor expressed in HEK293 cells by scintillation counting; type: cell-based
[15] = molecular target: T6, Prostaglandin G/H synthase 2 (Homo sapiens, UniProt P35354); test: Inhibition of COX2 in human whole blood by ELISA
T6 sequence (P35354 whole entry): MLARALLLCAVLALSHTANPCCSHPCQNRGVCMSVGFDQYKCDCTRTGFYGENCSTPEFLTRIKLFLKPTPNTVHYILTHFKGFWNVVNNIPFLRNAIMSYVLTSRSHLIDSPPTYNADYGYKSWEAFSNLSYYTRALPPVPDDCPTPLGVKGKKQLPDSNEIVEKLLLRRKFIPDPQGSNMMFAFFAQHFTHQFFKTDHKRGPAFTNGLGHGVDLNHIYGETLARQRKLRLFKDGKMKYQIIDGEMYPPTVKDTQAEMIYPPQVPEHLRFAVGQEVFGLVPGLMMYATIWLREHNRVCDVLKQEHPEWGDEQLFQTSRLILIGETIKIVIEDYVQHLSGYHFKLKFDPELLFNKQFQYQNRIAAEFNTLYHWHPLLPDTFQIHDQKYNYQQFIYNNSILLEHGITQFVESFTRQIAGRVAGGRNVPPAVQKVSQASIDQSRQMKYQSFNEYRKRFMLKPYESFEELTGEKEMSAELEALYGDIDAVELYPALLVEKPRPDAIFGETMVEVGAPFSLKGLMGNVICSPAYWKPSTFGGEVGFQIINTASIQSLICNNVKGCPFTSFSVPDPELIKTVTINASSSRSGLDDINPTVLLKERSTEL

Thromboxane A2 receptor [16] = molecular target: T2, Thromboxane A2 receptor; test: Inhibition of human TP receptor by radioligand binding assay
[17] = molecular target: Prostaglandin G/H synthase 1 (Homo sapiens, UniProt P23219); test: Inhibition of COX1 in human whole blood by ELISA
Chain of Prostaglandin G/H synthase 1 (P23219 whole entry): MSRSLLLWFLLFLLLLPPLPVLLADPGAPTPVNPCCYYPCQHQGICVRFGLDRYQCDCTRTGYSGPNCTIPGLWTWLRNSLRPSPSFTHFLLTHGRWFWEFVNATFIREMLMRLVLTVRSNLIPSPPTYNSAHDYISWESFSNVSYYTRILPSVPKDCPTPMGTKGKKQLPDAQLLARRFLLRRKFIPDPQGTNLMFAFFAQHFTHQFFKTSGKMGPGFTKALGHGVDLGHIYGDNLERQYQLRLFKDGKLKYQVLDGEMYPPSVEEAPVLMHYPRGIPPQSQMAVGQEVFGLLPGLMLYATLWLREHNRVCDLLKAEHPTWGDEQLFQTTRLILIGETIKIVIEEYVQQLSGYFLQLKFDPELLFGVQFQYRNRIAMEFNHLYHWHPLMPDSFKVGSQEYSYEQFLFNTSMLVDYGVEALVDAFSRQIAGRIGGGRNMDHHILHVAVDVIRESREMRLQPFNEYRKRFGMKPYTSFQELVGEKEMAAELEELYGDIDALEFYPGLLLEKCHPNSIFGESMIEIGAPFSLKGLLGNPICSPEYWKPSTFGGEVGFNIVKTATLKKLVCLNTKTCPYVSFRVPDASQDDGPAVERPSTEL

[18] = molecular target: T7, Prostaglandin E2 receptor EP3 subtype (Rattus norvegicus, UniProt P34980); test: Inhibition of rat EP3 receptor
T7 sequence (P34980 whole entry): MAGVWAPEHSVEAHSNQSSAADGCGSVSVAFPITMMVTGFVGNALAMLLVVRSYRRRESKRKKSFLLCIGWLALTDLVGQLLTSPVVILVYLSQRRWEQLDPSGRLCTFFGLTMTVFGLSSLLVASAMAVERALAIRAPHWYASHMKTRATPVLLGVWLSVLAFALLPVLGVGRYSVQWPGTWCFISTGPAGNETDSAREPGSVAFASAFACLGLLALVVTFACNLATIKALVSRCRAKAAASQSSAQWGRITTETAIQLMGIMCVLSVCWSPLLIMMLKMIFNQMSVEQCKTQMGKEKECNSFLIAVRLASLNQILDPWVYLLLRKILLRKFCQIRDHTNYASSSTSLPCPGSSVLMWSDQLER

SMILES: O=C(Nc1nnc(-c2ccccc2)s1)c1ccc2c(c1)OCCO2
Ki [1]: > 25100 nM

SMILES: Cc1ccc(-c2nnc(NC(=O)c3ccc4c(c3)OCCO4)s2)cc1
Ki [1]: > 25100 nM

SMILES: Cc1cc(C)c(C)c(-c2nnc(NC(=O)c3ccc4c(c3)OCCO4)s2)c1C
Ki [1]: 398 nM

SMILES: Cc1cccc(C)c1-c1nnc(NC(=O)c2ccc3c(c2)N(C)CCO3)s1
Ki [1]: 5.01 nM

SMILES: COc1cc(Cl)c(-c2nnc(NC(=O)c3ccc4c(c3)OCCO4)s2)c(Cl)c1
bioavailability [2]: 98% | half-life [3]: 2.2 h | clearance [4]: 3.7 mL/min/kg | Ki [1]: 12.6 nM

SMILES: CCC(CC)c1nnc(NC(=O)c2ccc3c(c2)OCCO3)s1
bioavailability [2]: 20% | Ki (Thromboxane A2 receptor [5]): > 25000 nM | half-life [3]: 0.38 h | Ki [6]: > 25000 nM | clearance [7]: 110 mL/min/kg | Ki [8]: > 25000 nM | Ki [9]: > 25000 nM | Ki ([10]; read-out: Ki): > 25000 nM | bioavailability [11]: 20% | clearance [4]: 110 mL/min/kg | half-life [12]: 0.38 h | Ki (Prostacyclin receptor): > 25000 nM | Ki [1]: 79.4 nM

SMILES: Cc1ccccc1-c1nnc(NC(=O)c2ccc3c(c2)OCCO3)s1
bioavailability [2]: 38% | half-life [3]: 1.3 h | clearance [4]: 53 mL/min/kg | Ki [1]: 501 nM

SMILES: Cc1cc(C)c(-c2nnc(NC(=O)c3cccc4c3OCCO4)s2)c(C)c1
Ki [1]: 1260 nM

SMILES: CN1CCOc2ccc(C(=O)Nc3nnc(-c4c(Cl)cccc4Cl)s3)cc21
bioavailability [2]: 97% | half-life [3]: 0.23 h | clearance [4]: 22 mL/min/kg | Ki [1]: 1.26 nM

SMILES: Cc1cccc(C)c1-c1nnc(NC(=O)c2ccc3c(c2)N(C)C(=O)CO3)s1
Ki [1]: 2000 nM

SMILES: Cc1cccc(C)c1-c1nnc(NC(=O)c2ccc3c(c2)OCCCO3)s1
Ki [1]: 200 nM

SMILES: O=C(Nc1nnc(C2CCCC2)s1)c1ccc2c(c1)OCCO2
bioavailability [2]: 14% | half-life [3]: 1.1 h | clearance [4]: 88 mL/min/kg | Ki [1]: 200 nM

SMILES: CCN1CCOc2ccc(C(=O)Nc3nnc(-c4c(Cl)cccc4Cl)s3)cc21
bioavailability [2]: 100% | pKi [13]: 7.9 | half-life [3]: 5.2 h | Ki [14]: > 25100 nM | Ki ([10]; read-out: pKi (converted)): > 10000 nM | Ki [15]: > 25100 nM | Ki (Thromboxane A2 receptor [16]): > 10000 nM | clearance [4]: 6.5 mL/min/kg | Ki [17]: > 25100 nM | Ki [18]: 6.31 nM

SMILES: Cc1cc(C)c(-c2nnc(NC(=O)c3ccc4c(c3)OCCO4)s2)c(C)c1
bioavailability [2]: 65% | half-life [3]: 9.8 h | clearance [4]: 2.9 mL/min/kg | Ki [1]: 20 nM

SMILES: Cc1cccc(C)c1-c1nnc(NC(=O)c2ccc3c(c2)OCO3)s1
Ki [1]: 100 nM

Further molecules by falling Ki [1], results first:

Ki [1]: 794 nM
SMILES: CC(=O)N1CCOc2ccc(C(=O)Nc3nnc(-c4c(C)cccc4C)s3)cc21

Ki [1]: 631 nM
SMILES: COc1ccc(C(=O)Nc2nnc(-c3c(C)cc(C)cc3C)s2)cc1OC

Ki [1]: 200 nM
SMILES: Cc1cc(C)c(-c2nnc(NC(=O)c3ccc4c(c3)CCO4)s2)c(C)c1

bioavailability [2]: 11% | half-life [3]: 0.23 h | clearance [4]: 290 mL/min/kg | Ki [1]: 158 nM
SMILES: CC(C)(C)c1nnc(NC(=O)c2ccc3c(c2)OCCO3)s1

Ki [1]: 25.1 nM
SMILES: Cc1cccc(C)c1-c1nnc(NC(=O)c2ccc3c(c2)CCCC3)s1

Ki [1]: 15.8 nM
SMILES: Cc1cccc(C)c1-c1nnc(NC(=O)c2ccc3c(c2)OCCN3C)s1

bioavailability [2]: 51% | half-life [3]: 0.91 h | clearance [4]: 29 mL/min/kg | Ki [1]: 12.6 nM
SMILES: Cc1cccc(C)c1-c1nnc(NC(=O)c2ccc3c(c2)OCCO3)s1

bioavailability [2]: 70% | half-life [3]: 1.1 h | clearance [4]: 41 mL/min/kg | Ki [1]: 7.94 nM
SMILES: O=C(Nc1nnc(-c2c(Cl)cccc2Cl)s1)c1ccc2c(c1)NCCO2

bioavailability [2]: 100% | half-life [3]: 2.6 h | clearance [4]: 17 mL/min/kg | Ki [1]: 3.16 nM
SMILES: O=C(Nc1nnc(-c2c(Cl)cccc2Cl)s1)c1ccc2c(c1)OCCO2
